Active and inactive are the calls of the source. The calls are words filed in the database; no cut-off is given here.
How the values were obtained:
[1] = (§1) Antiproliferative activity against human CNE2 cells after 72 hrs by MTT assay; assay type: functional, cell-based; conditions: CNE-2, 72 h
Summary of the method: (§2)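 MTT assay. Cells were grown in DMEM with 10% FBS, penicillin and streptomycin at 37 °C in 5% CO2, seeded in 96-well plates and exposed to compounds at 0.5–100 μM for 72 h. They were then given MTT (5 mg/ml) for 4 h, the formazan was dissolved in DMSO and A595 was read. IC50 is the mean ± SEM of three experiments.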

[2] = Antiproliferative activity against human CNE1 cells after 72 hrs by MTT assay; assay type: functional, cell-based; conditions: CNE; summary of the method: as §2
[3] = test system: CNE-2; experiment: Induction of apoptosis in human CNE2 cells assessed as late stage apoptotic cell count at 5 uM after 24 hrs by Annexin-V-FITC/PI binding assay; assay type: functional
Summary of the method: (§3)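 CNE-2 cells were treated at 5, 10, 25 or 50 μM for 24 h, collected, washed in ice-cold PBS, stained with Annexin-V-FITC and PI, and analysed by flow cytometry. Annexin-V+/PI− cells were counted as early apoptotic and double-positive cells as late apoptotic.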

[4] = test system: CNE-2; experiment: Induction of apoptosis in human CNE2 cells assessed as DNA fragmentation at 50 uM after 24 hrs by agarose gel electrophoresis; assay type: functional, cell-based
Summary of the method: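 CNE-2 cells were treated at 50 μM for 24 h, with untreated cells as control. DNA was obtained by standard digestion and organic extraction, run on a 2% agarose gel and stained with ethidium bromide to detect ladders.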

[5] = test system: CNE-2; experiment: Induction of apoptosis in human CNE2 cells assessed as increase in caspase 9 activity at 50 uM upto 24 hrs; assay type: functional, cell-based
Summary of the method: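 CNE-2 cells were treated at 50 μM for 0, 2, 4, 8, 14 and 24 h, trypsinized, PBS-washed and lysed on ice for 15 min. Lysates were spun at 20,000g at 4 °C, and 0.1 mg protein (Bradford) was incubated with Ac-LEHD-pNA for 2 h at 37 °C. pNA release was recorded at A405.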

[6] = test system: CNE-2; experiment: Induction of apoptosis in human CNE2 cells assessed as early stage apoptotic cell count at 5 uM after 24 hrs by Annexin-V-FITC/PI binding assay; assay type: functional; summary of the method: as §3
[7] = test system: CNE-2; experiment: Induction of apoptosis in human CNE2 cells assessed as early stage apoptotic cell count at 10 uM after 24 hrs by Annexin-V-FITC/PI binding assay; assay type: functional; summary of the method: as §3
[8] = test system: CNE-2; experiment: Induction of apoptosis in human CNE2 cells assessed as late stage apoptotic cell count at 50 uM after 24 hrs by Annexin-V-FITC/PI binding assay; assay type: functional; summary of the method: as §3
[9] = test system: CNE-2; experiment: as §1; assay type: functional, cell-based; summary of the method: as §2
[10] = test system: K562; experiment: Antiproliferative activity against human K-562 cells after 72 hrs by MTT assay; assay type: functional, cell-based; conditions: K562, 72 h
Summary of the method: (§4)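 IC50 from 72 h of compound treatment, reported as the mean ± SEM of three experiments, with significance set at P < 0.05.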

[11] = test system: CNE-2; experiment: Antiproliferative activity against human CNE2 cells at 3.45 uM by MTT assay; assay type: functional, cell-based; conditions: TDE = time-dependent effect
[12] = test system: CNE-2; experiment: Induction of apoptosis in human CNE2 cells assessed as late stage apoptotic cell count at 25 uM after 24 hrs by Annexin-V-FITC/PI binding assay; assay type: functional; summary of the method: as §3
[13] = Cell cycle arrest in human CNE2 cells assessed as accumulation at sub-G0-G1 phase visualized by propidium iodide staining at 50 uM after 24 hrs by flow cytometry; assay type: functional, cell-based; conditions: CNE-2
Summary of the method: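 CNE-2 cells were treated at 50 μM for 24 h, stained with propidium iodide and analysed by flow cytometry of DNA-content histograms. Apoptotic events were scored as the sub-G0–G1 population, and the cell-cycle phase distribution was also recorded.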

[14] = test system: CNE-2; experiment: Induction of apoptosis in human CNE2 cells assessed as early stage apoptotic cell count at 25 uM after 24 hrs by Annexin-V-FITC/PI binding assay; assay type: functional; summary of the method: as §3
[15] = test system: CNE-2; experiment: Induction of apoptosis in human CNE2 cells assessed as intracellular ROS production visualized by DCFH-DA after 30 hrs by FACS analysis; assay type: functional, cell-based
Summary of the method: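 CNE-2 cells were treated at 50 μM for 0–30 h (0, 2, 4, 6, 8, 13, 19, 24, 30 h), trypsinized, centrifuged and PBS-washed. They were loaded with DCFH-DA (10 μM) at 37 °C for 30 min, and the percentage of cells with higher DCF fluorescence was measured by FACS.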

[16] = test system: CNE-2; experiment: Induction of apoptosis in human CNE2 cells assessed as late stage apoptotic cell count at 10 uM after 24 hrs by Annexin-V-FITC/PI binding assay; assay type: functional; summary of the method: as §3
[17] = test system: CNE-2; experiment: Induction of apoptosis in human CNE2 cells assessed as caspase 3-mediated PARP cleavage at 50 uM after 24 hrs by enhanced chemiluminescence detection; assay type: functional, cell-based
Summary of the method: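 CNE-2 cells were treated at 50 μM for 24 h and lysed on ice for 30 min in Tris/EDTA/NaCl/SDS/Triton/deoxycholate/PMSF buffer. Cytosolic protein (25 μg, 15,000g supernatant) was run on 12% SDS-PAGE and blotted to nitrocellulose. Blots were probed with anti-PARP (1:1000) in milk block, and the 89 kDa cleaved band was detected by ECL.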

[18] = test system: CNE-2; experiment: Induction of apoptosis in human CNE2 cells assessed as early stage apoptotic cell count at 50 uM after 24 hrs by Annexin-V-FITC/PI binding assay; assay type: functional; summary of the method: as §3
[19] = test system: HeLa; experiment: Antiproliferative activity against human HeLa cells after 72 hrs by MTT assay; assay type: functional, cell-based; summary of the method: as §4
[20] = test system: CNE-2; experiment: Antiproliferative activity against human CNE2 cells at 5.19 uM by MTT assay; assay type: functional, cell-based; conditions: TDE = time-dependent effect
[21] = test system: CNE-2; experiment: Antiproliferative activity against human CNE2 cells at 5.06 uM by MTT assay; assay type: functional, cell-based; conditions: TDE = time-dependent effect
[22] = test system: CNE-2; experiment: Antiproliferative activity against human CNE2 cells at 9.86 uM by MTT assay; assay type: functional, cell-based; conditions: TDE = time-dependent effect
Summary of the method: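 CNE-2 nasopharyngeal carcinoma cells were grown in DMEM with 10% FBS and penicillin/streptomycin at 37 °C under 5% CO2. Cells were seeded in 96-well plates and exposed to compound at 0.5–100 µM for 24, 48 or 72 h; tabulated values are from 72 h. MTT (5 mg/ml) was added for 4 h, formazan dissolved in DMSO, A595 read. IC50 reported as mean ± SEM, three experiments.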

Work on CC(C)OP(=O)(N[C@H](C(=O)Nc1ccc(/C=C/c2ccccc2)cc1)C(C)C)OC(C)C yielded an IC50 [1] of 128 µM and an IC50 [2] of 49.3 µM.
Compound CC(C)OP(=O)(NCCCC(=O)Nc1ccc(/C=C/c2ccccc2)cc1)OC(C)C has an IC50 [1] of 6.47 µM and an IC50 [2] of 9.03 µM.
With COc1cc(/C=C/c2ccc(NC(=O)CCCCNP(=O)(OC(C)C)OC(C)C)cc2)cc(OC)c1 the Activity [3] was 9.86%, the Activity [4] was “Active” and the Activity [5] was “Active”. It also gave an Activity [6] of 6.45%, an Activity [7] of 16.24% and an Activity [8] of 66.79%. For the same compound, the Activity [9] was “Dose-dependent effect”, the IC50 [1] was 3.45 µM and the IC50 [10] was 5.32 µM. For the same compound, the Activity [11] was “tde”, the Activity [12] was 41.12% and the Activity [13] was 91.6%. For the same compound, the Activity [14] was 21.24%, the Activity [15] was “Active” and the Activity [16] was 22.51%. For the same compound, the Activity [17] was “Active”, the Activity [18] was 18.78% and the IC50 [19] was 5.62 µM. For the same compound, the IC50 [2] was 5.67 µM.
In the case of CC(C)OP(=O)(NCCCCC(=O)Nc1ccc(/C=C/c2ccccc2)cc1)OC(C)C, the Activity [4] is reported as “Active”, the Activity [9] is reported as “Dose-dependent effect” and the IC50 [1] is reported as 5.19 µM. The IC50 [10] was 9.58 µM, the Activity [13] was 45.3% and the Activity [20] was “tde”. The Activity [17] was “Active”, the IC50 [19] was 9.75 µM and the IC50 [2] was 6.36 µM.
Work on COc1cc(/C=C/c2ccc(NC(=O)[C@@H](NP(=O)(OC(C)C)OC(C)C)C(C)C)cc2)cc(OC)c1 yielded an IC50 [1] of 77.4 µM and an IC50 [2] of 116 µM.
Compound COc1cc(/C=C/c2ccc(NC(=O)[C@H](Cc3ccccc3)NP(=O)(OC(C)C)OC(C)C)cc2)cc(OC)c1 has an IC50 [1] of 9.83 µM and an IC50 [2] of 43.4 µM.
COc1cc(/C=C/c2ccc(NC(=O)CCNP(=O)(OC(C)C)OC(C)C)cc2)cc(OC)c1 showed an IC50 [1] of 8.19 µM and an IC50 [2] of 10.1 µM.
CC(C)OP(=O)(NCCC(=O)Nc1ccc(/C=C/c2ccccc2)cc1)OC(C)C gave an IC50 [1] of 6.81 µM and an IC50 [2] of 29.8 µM.
For CC(C)OP(=O)(OC(C)C)N1CCC[C@H]1C(=O)Nc1ccc(/C=C/c2ccccc2)cc1, the IC50 [1] was 12.2 µM and the IC50 [2] was 10.1 µM.
For COc1cc(/C=C/c2ccc(NC(=O)[C@H](CC(C)C)NP(=O)(OC(C)C)OC(C)C)cc2)cc(OC)c1, the IC50 [1] was 14.3 µM and the IC50 [2] was 55.3 µM.
For COc1cc(/C=C/c2ccc(NC(=O)CCCCCNP(=O)(OC(C)C)OC(C)C)cc2)cc(OC)c1, the Activity [4] was “Active”, the Activity [21] was “tde” and the Activity [9] was “Dose-dependent effect”. The IC50 [1] was 5.06 µM, the IC50 [10] was 6.89 µM and the Activity [13] was 57%. The Activity [17] was “Active”, the IC50 [19] was 6.41 µM and the IC50 [2] was 6.37 µM.
Compound COc1cc(/C=C/c2ccc(NC(=O)CCCNP(=O)(OC(C)C)OC(C)C)cc2)cc(OC)c1 has an IC50 [1] of 15.2 µM and an IC50 [2] of 12.3 µM.
Work on CC(C)OP(=O)(NCCCCCC(=O)Nc1ccc(/C=C/c2ccccc2)cc1)OC(C)C yielded an IC50 [1] of 24.3 µM and an IC50 [2] of 8.58 µM.
In the case of Oc1ccc(/C=C/c2cc(O)cc(O)c2)cc1 [RESVERATROL], the IC50 [1] is reported as 52.3 µM and the IC50 [2] is reported as 67.6 µM.
For COc1cc(/C=C/c2ccc(NC(=O)[C@H](C)NP(=O)(OC(C)C)OC(C)C)cc2)cc(OC)c1, the IC50 [1] was 11.7 µM and the IC50 [2] was 29.2 µM.
Nc1ccc(/C=C/c2ccccc2)cc1 [(E)-4-STYRYLANILINE] gave an IC50 [1] of 98.7 µM and an IC50 [2] of 54.5 µM.
CC(C)OP(=O)(N[C@@H](Cc1ccccc1)C(=O)Nc1ccc(/C=C/c2ccccc2)cc1)OC(C)C gave an IC50 [1] of 92.1 µM and an IC50 [2] of 83.7 µM.
For COc1cc(/C=C/c2ccc(NC(=O)CNP(=O)(OC(C)C)OC(C)C)cc2)cc(OC)c1, the IC50 [1] was 7.12 µM and the IC50 [2] was 8.91 µM.
With COc1cc(/C=C/c2ccc(NC(=O)[C@@H]3CCCN3P(=O)(OC(C)C)OC(C)C)cc2)cc(OC)c1 the Activity [4] was “Active”, the Activity [9] was “Dose-dependent effect” and the IC50 [1] was 9.86 µM. The IC50 [10] was 9.15 µM, the Activity [13] was 32.1% and the Activity [22] was “tde”. The Activity [17] was “Active”, the IC50 [19] was 9.53 µM and the IC50 [2] was 8.11 µM.
Work on CC(C)OP(=O)(NCC(=O)Nc1ccc(/C=C/c2ccccc2)cc1)OC(C)C yielded an IC50 [1] of 7.01 µM and an IC50 [2] of 7.5 µM.
CC(C)OP(=O)(N[C@@H](C)C(=O)Nc1ccc(/C=C/c2ccccc2)cc1)OC(C)C gave an IC50 [1] of 12.8 µM and an IC50 [2] of 25.4 µM.
Work on CC(C)C[C@H](NP(=O)(OC(C)C)OC(C)C)C(=O)Nc1ccc(/C=C/c2ccccc2)cc1 yielded an IC50 [1] of 65.6 µM and an IC50 [2] of 54.3 µM.

— ChEMBL document CHEMBL1151690, “The design, synthesis, and anti-tumor mechanism study of N-phosphoryl amino acid modified resveratrol analogues” (Bioorg Med Chem, 2008)
